Among the data in ChEMBL document CHEMBL1157587, “Novel thiophene derivatives as PTP1B inhibitors with selectivity and cellular activity” (Bioorg Med Chem, 2010) are IC50 and inhibition values, retold here.

Active and inactive are the calls of the source. No cut-off for these calls is given here.

Test [1] has as its target Receptor-type tyrosine-protein phosphatase F (Homo sapiens, UniProt P10586). Put plainly: Inhibition of LAR expressed in Escherichia coli BL21 (DE3) after 10 mins by spectrophotometry. The gist of the method:
(§1)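 GST-fused phosphatases expressed in E. coli BL21(DE3) with 0.2 mM IPTG for 6 h and purified as GST fusions. Assay system matched the PTP1B one: 20 mM HEPES, 150 mM NaCl, 1 mM EDTA, pH 7.0. Compound preincubated 10 min, then 5 mM pNPP added. Absorbance read at 405 nm. IC50 from fitted data.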

Test [2] has as its target T1, Tyrosine-protein phosphatase non-receptor type 2 (Homo sapiens, UniProt P17706).
T1 sequence (P17706 whole entry): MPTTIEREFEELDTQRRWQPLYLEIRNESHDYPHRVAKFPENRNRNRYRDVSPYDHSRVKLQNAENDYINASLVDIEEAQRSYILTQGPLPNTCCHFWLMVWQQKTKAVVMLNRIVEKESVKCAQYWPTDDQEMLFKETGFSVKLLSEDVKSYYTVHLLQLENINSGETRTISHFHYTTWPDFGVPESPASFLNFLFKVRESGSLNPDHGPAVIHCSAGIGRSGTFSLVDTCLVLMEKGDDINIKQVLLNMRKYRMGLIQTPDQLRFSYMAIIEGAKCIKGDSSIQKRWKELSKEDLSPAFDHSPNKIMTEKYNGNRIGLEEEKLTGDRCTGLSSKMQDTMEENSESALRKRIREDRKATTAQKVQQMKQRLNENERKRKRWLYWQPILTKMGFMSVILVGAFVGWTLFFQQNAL
Kind of test: Inhibition of TCPTP expressed in Escherichia coli BL21 (DE3) after 10 mins by spectrophotometry. Summed up: as §1

The target of test [3] is T2, Tyrosine-protein phosphatase non-receptor type 1 (Homo sapiens, UniProt P18031).
T2 sequence (P18031 whole entry): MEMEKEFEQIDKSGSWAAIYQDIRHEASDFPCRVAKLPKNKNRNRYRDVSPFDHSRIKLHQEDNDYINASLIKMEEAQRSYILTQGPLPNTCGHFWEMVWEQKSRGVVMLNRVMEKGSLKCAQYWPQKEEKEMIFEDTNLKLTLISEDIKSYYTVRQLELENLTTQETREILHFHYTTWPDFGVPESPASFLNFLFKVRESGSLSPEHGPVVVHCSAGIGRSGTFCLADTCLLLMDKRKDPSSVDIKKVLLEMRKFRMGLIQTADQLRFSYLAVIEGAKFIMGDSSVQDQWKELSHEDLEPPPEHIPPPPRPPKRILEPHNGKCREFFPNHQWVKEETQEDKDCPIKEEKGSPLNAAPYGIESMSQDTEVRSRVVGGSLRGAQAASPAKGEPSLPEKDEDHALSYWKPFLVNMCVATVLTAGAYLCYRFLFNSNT
Kind of test: Allosteric inhibition of PTP1B.

For test [4], the target named is T3, Tyrosine-protein phosphatase non-receptor type 1 (Homo sapiens) (UniProt P18031).
T3 sequence (whole entry): T2 sequence (P18031 whole entry)
Put plainly: Inhibition of PTP1B expressed in CHOK1 cells assessed as induction of AKT phosphorylation at 10 uM after 2 hrs by immunoblot analysis. The class given is cell-based. Conditions: CHO-K1. Summed up:
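CHO-K1 cells grown in F-12 Ham with 10% FBS at 37 °C, 5% CO2. Serum-starved 2 h, then given 10 μM compound for 2 h. Lysates immunoblotted for phospho-AKT (Ser473) and total AKT, with GAPDH as loading control.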
(In general: A western blot detects proteins with antibodies after separation by electrophoresis.)

Test [5] addresses T4, Receptor-type tyrosine-protein phosphatase C (Homo sapiens, UniProt P08575).
T4 sequence (P08575 whole entry): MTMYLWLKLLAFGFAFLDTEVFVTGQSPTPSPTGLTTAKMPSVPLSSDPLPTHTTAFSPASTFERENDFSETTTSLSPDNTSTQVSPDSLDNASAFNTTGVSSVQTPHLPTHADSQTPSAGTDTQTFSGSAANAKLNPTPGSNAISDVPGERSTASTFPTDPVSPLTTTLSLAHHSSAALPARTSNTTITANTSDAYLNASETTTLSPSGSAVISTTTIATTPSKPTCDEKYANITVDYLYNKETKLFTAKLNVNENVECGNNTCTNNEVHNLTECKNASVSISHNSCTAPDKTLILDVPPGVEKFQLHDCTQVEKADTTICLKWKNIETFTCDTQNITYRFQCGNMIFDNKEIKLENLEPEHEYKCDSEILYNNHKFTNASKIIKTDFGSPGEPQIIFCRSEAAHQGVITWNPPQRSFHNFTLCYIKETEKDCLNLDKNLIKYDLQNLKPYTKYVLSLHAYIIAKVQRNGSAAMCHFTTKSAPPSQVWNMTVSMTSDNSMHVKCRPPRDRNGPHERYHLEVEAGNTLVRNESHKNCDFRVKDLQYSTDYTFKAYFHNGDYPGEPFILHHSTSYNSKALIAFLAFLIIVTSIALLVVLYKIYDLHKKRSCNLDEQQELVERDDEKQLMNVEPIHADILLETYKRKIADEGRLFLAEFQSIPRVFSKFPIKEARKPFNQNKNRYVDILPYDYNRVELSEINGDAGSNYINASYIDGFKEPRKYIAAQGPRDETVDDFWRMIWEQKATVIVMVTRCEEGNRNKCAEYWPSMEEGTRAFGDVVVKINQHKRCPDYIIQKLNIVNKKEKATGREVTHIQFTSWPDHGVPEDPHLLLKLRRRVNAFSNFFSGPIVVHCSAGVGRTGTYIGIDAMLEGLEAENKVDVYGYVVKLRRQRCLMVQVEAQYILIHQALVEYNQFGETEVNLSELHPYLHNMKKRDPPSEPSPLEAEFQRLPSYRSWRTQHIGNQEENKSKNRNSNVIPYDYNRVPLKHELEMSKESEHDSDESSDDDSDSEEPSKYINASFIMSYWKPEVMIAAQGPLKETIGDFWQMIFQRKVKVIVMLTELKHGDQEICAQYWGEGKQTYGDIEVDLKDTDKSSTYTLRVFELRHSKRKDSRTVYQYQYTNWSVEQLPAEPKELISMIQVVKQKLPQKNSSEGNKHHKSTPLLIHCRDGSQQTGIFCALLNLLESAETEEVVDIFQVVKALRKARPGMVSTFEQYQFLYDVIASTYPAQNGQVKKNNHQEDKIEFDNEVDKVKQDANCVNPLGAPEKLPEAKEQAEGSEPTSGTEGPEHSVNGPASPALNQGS
Put plainly: Inhibition of CD45 expressed in Escherichia coli BL21 (DE3) after 10 mins by spectrophotometry. Summed up: as §1

Test [6] has as its target T3, Tyrosine-protein phosphatase non-receptor type 1 (Homo sapiens). Kind of test: Inhibition of PTP1B expressed in Escherichia coli BL21 (DE3) at 10 uM after 10 mins by spectrophotometry. Summed up:
(§2)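 GST-PTP1B(1-321), 0.03 μM, expressed in E. coli BL21(DE3) with 0.2 mM IPTG for 6 h and purified as GST fusion. Reaction buffer was 20 mM HEPES, 150 mM NaCl, 1 mM EDTA, pH 7.0. Compound preincubated 10 min, then reaction started with 5 mM pNPP. pNP read at 405 nm. Screening at 100 and 10 μM. IC50 by curve fitting, means of three determinations.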

In test [7] the target is T2, Tyrosine-protein phosphatase non-receptor type 1. Put plainly: Inhibition of PTP1B expressed in Escherichia coli BL21 (DE3) after 10 mins by spectrophotometry. Summed up: as §2
Test [8] deals with T3, Tyrosine-protein phosphatase non-receptor type 1 (Homo sapiens). Put plainly: Inhibition of PTP1B expressed in Escherichia coli BL21 (DE3) at 100 uM after 10 mins by spectrophotometry. The gist of the method:
as §2

Receptor-type tyrosine-protein phosphatase F, sequence (P10586 whole entry, the tested form may be a part): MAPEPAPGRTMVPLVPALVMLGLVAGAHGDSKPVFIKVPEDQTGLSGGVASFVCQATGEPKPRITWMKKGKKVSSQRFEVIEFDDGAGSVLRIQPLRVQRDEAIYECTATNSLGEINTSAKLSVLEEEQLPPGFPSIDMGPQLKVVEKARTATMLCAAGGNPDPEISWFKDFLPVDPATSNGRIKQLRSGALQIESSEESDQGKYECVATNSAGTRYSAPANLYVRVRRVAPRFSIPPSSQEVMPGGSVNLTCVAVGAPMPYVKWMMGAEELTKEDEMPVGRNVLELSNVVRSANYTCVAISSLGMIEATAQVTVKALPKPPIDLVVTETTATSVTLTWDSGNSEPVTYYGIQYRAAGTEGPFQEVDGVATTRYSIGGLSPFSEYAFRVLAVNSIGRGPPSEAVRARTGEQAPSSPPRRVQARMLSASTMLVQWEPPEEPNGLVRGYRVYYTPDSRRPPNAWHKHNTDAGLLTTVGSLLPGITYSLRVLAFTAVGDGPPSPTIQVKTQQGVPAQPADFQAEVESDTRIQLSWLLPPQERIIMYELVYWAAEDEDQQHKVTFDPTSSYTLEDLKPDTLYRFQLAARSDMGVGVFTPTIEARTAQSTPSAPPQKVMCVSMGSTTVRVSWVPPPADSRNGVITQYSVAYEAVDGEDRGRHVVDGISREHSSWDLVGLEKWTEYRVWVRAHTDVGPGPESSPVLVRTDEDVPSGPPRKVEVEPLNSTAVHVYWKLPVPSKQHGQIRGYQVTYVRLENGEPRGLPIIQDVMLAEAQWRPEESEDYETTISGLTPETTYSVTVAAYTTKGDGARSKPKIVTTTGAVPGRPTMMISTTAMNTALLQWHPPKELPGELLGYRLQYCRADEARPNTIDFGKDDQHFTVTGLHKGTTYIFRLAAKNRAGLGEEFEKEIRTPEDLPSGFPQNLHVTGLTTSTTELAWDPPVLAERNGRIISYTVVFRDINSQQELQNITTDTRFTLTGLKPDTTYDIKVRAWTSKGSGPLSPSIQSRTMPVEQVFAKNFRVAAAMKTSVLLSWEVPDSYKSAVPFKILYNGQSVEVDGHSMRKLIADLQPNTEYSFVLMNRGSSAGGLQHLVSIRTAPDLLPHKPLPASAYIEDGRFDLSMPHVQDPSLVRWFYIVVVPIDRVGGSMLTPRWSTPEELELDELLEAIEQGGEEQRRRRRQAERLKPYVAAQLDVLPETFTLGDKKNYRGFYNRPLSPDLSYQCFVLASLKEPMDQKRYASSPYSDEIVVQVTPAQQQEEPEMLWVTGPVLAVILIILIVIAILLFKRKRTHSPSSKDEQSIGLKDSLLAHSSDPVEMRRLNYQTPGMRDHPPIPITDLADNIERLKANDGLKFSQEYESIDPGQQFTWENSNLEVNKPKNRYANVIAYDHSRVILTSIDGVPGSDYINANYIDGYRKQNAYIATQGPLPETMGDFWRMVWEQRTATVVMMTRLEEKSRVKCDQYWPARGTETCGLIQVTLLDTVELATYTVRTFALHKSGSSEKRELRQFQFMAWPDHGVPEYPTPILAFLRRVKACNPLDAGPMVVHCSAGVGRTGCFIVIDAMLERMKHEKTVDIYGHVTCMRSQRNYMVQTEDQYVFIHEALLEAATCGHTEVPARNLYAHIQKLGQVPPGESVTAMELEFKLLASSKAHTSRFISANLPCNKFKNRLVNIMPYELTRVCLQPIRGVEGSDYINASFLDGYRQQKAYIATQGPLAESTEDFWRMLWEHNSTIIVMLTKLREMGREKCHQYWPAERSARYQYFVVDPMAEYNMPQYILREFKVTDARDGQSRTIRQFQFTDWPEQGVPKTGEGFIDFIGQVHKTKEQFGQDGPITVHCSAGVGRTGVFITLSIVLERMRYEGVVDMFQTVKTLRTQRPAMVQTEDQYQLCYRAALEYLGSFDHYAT

The IC50 is the concentration that inhibits the measured activity by half. Higher therefore signals weaker potency in that assay. One may read the inhibition as the change of the read-out against control, counted positive when it falls. Consider `CCc1oc2cc(S(=O)(=O)Nc3nccs3)ccc2c1C(=O)c1cc(Br)c(O)c(Br)c1`, for which the 50% inhibitory concentration (IC50) is > 100 µM in test [1]; 21.8 µM in test [2]; 8 µM in test [3]; 66.7 µM in test [5]; 3 µM in test [7]. Besides, the inhibition entry in test [4] is “Active”. Also, the inhibition in test [6] turned out to be 79.5%; in test [8] it was 99.4%.
